Laboratory results as given in ChEMBL document CHEMBL1926586, “A new class of antimalarial dioxanes obtained through a simple two-step synthetic approach: rational design and structure-activity relationship studies” (J Med Chem, 2011).

Columns and labels:
[1] = Therapeutic index, ratio of IC50 for human HMEC1 cells to IC50 for chloroquine-resistant Plasmodium falciparum W2; format: cell-based; conditions: read-out: Ratio IC50
Plasmodium falciparum [2] = test: Antimalarial activity against chloroquine-resistant Plasmodium falciparum W2 infected in human type A-positive red blood cells assessed as parasite lactate dehydrogenase activity after 72 hrs by spectrophotometric analysis; format: functional, organism-based; conditions: W2, 72 h
Outline: (§1)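 Parasites were cultured in human type A-positive red blood cells at 5% hematocrit. Medium was RPMI 1640 with 1% AlbuMax, 0.01% hypoxanthine, 20 mM Hepes and 2 mM glutamine. Cultures were held at 37 °C under 1% O2, 5% CO2, 94% N2. Compounds were dissolved in water or DMSO, then diluted in medium. Values are mean ± SD of three experiments in duplicate.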

[3] = Cytotoxicity against human HMEC1 cells after 72 hrs by MTT assay; format: cell-based; conditions: HMEC-1, 72 h
Plasmodium falciparum [4] = test: Antimalarial activity against chloroquine-sensitive Plasmodium falciparum D10 infected in human type A-positive red blood cells assessed as parasite lactate dehydrogenase activity after 72 hrs by spectrophotometric analysis; format: functional, organism-based; conditions: D10, 72 h; outline: as §1

Row | Compound | selectivity ratio [1] | IC50 (Plasmodium falciparum [2]) [µM] | IC50 [3] [µM] | IC50 (Plasmodium falciparum [4]) [µM]
1 | CCCCC1(CCCC)C[C@H](C(=O)OC)[C@](CCCC)(OC)OO1 (mixture of isomers) | 90 | 1.2 | 108 | 2.9
2 | CCCC[C@]1(C)C[C@H](C(=O)OC)[C@](CCCC)(OC)OO1 (mixture of isomers) | – | 1.5 | – | 4.2
3 | CCCC[C@]1(OC)OOC(C)(C)C[C@@H]1C(=O)OC (mixture of isomers) | – | > 30 | – | > 30
4 | CCCCC1(CCCC)C[C@H](C(=O)OC)[C@@](CCCC)(OC)OO1 (racemic) | – | 1.2 | – | 2.3
5 | CCCCC1(CCCC)C[C@H](C(=O)OC)[C@@](C)(OC)OO1 (mixture of isomers) | 90 | 0.8 | 98.3 | 2.6
6 | CCCC[C@@]1(C)C[C@H](C(=O)OC)[C@](C)(OC)OO1 (mixture of isomers) | – | 11.8 | – | 12.6
7 | CCCC[C@@]1(C)C[C@H](C(=O)OC)[C@@](C)(OC)OO1 (mixture of isomers) | – | 6.4 | – | 17.7
8 | CC[C@@]1(OC)OOC(C)(C)C[C@@H]1C(=O)OC (mixture of isomers) | – | > 30 | – | > 30
9 | CC/C=C/[C@H](CC)C[C@@]1(C)C[C@@H](CC)[C@@H](CC(=O)OC)OO1 [PLAKORTIN] | – | 0.4 | – | 0.9
10 | CCCC[C@@]1(C)C[C@H](C(=O)OC)[C@](CCCC)(OC)OO1 (mixture of isomers) | 90 | 1.3 | 167 | 2.6
11 | CCCC[C@]1(C)C[C@H](C(=O)OC)[C@](C)(OC)OO1 (mixture of isomers) | – | 4.9 | – | 8.5
12 | COC(=O)[C@H]1CC(C)(C)OO[C@@]1(C)OC (mixture of isomers) | – | > 30 | – | > 30
13 | CCCCC1(CCCC)C[C@H](C(=O)OC)[C@](C)(OC)OO1 (mixture of isomers) | – | 2.5 | – | 7.4
14 | CCCC[C@]1(C)C[C@H](C(=O)OC)[C@@](C)(OC)OO1 (mixture of isomers) | – | 8.4 | – | 17.7
15 | CCCC[C@]1(C)C[C@H](C(=O)OC)[C@@](CCCC)(OC)OO1 (mixture of isomers) | – | 5 | – | 12.3
16 | CCCC[C@@]1(OC)OOC(C)(C)C[C@@H]1C(=O)OC (mixture of isomers) | 90 | 1.5 | > 384 | 3.7
